The test system of data set [1] is Trichophyton rubrum. The data set is described as follows: Antimicrobial activity against Trichophyton rubrum SNB-TR1 after 5 days. Format: functional. The following applies: SNB-TR1, 120 h. In outline:
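MIC against the dermatophyte T. rubrum, with itraconazole as the reference drug.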

The test system of data set [2] is Aspergillus fumigatus. The data set is described as follows: Antimicrobial activity against Aspergillus fumigatus SNB-AF1 after 24 hrs. As to conditions: SNB-AF1, 24 h.
Data set [3] relates to Candida parapsilosis. The data set is described as follows: Antimicrobial activity against Candida parapsilosis ATCC 22019 after 24 hrs. The following applies: Lodderomyces parapsilosis, ATCC 22019, 24 h.
Data set [4] has as its system Candida albicans. The data set is described as follows: Antimicrobial activity against Candida albicans ATCC 10231 after 24 hrs. As to conditions: ATCC 10231, 24 h.
Data set [5] relates to Escherichia coli. In words: Antimicrobial activity against Escherichia coli ATCC 25922 after 24 hrs. Format: functional.
Data set [6] deals with MRC5. The data set is described as follows: Cytotoxicity activity against human MRC5 cells. Format: cell-based. An outline of the steps: (§1)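 IC50 in μM against KB (nasopharyngeal epidermoid carcinoma) and MRC5 (normal fetal lung) cells, with taxotere as the positive control.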
The nature of data set [7]: Selectivity index, ratio of IC50 for human MRC5 cells to IC50 for Candida albicans ATCC 10231.
In data set [8] the test system is KB. The data set is described as follows: Cytotoxicity activity against human KB cells. Format: functional, cell-based. An outline of the steps:
as §1

Data set [9] concerns Staphylococcus aureus. In words: Antimicrobial activity against Staphylococcus aureus ATCC 29213 after 24 hrs. Format: functional. As to conditions: ATCC 29213, 24 h.
Data set [10] in a line: Selectivity index, ratio of IC50 for human MRC5 cells to IC50 for Aspergillus […] SNB-AF1.
Data set [11] is described as follows: Cytotoxicity activity against human MDA435 cells. As to conditions: MDA-MB-435.
A short description of data set [12]: Selectivity index, ratio of IC50 for human MRC5 cells to IC50 for Staphylococcus aureus ATCC 29213.
The nature of data set [13]: Selectivity index, ratio of IC50 for human MRC5 cells to IC50 for Trichophyton rubrum SNB-TR1.
The nature of data set [14]: Selectivity index, ratio of IC50 for human MRC5 cells to IC50 for Escherichia coli ATCC 25922.
Data set [15] in a line: Selectivity index, ratio of IC50 for human MRC5 cells to IC50 for Candida parapsilosis ATCC 22019.

Values after ≈ are worked out from the molar mass of the structure shown. Where only a bound is given, the exact number is not on record here.

Broadly, the MIC is the smallest concentration in the dilution series that meets the test's criterion for growth inhibition. Higher therefore signals weaker potency. `CCC(C)n1ncn(-c2ccc(N3CCN(c4ccc(OCC5COC(Cn6cncn6)(c6ccc(Cl)cc6Cl)O5)cc4)CC3)cc2)c1=O` (configuration not stated) [ITRACONAZOLE]: the MIC amounted to 0.03 µg/mL (≈ 0.0425 µM) in data set [1] and 0.5 µg/mL (≈ 0.709 µM) in data set [2].

In the case of `OC(Cn1cncn1)(Cn1cncn1)c1ccc(F)cc1F` [FLUCONAZOLE], the MIC in data set [3] and in data set [4] was 4 µg/mL (≈ 13.1 µM) each time.

For the compound GENTAMICIN, 8 µg/mL was the least that counted as inhibitory in data set [5] (MIC).

One may read the IC50 as the concentration that inhibits the measured activity by half. Read a low IC50 as greater potency in that assay. On to `CC(C)=CCC/C(C)=C/CC/C(C)=C/Cc1c(O)c(Cl)c(C)c(C(=O)O)c1O`, for which the figures for the IC50 in [6], in [8] and in data set [11] were 19.7 µM, 36.6 µM and 15.1 µM, respectively. Besides, the selectivity ratio worked out at 0.5 in data set [7], 2 in data set [12], 8 in [14] and 0.5 in data set [15]. The MIC in data set [1] turned out to be 8 µg/mL (≈ 19.7 µM); in data set [3] it was 16 µg/mL (≈ 39.3 µM); in data set [5] (ATCC 25922, 24 h) it was 1 µg/mL (≈ 2.46 µM); in data set [4], 16 µg/mL (≈ 39.3 µM); in data set [9], 4 µg/mL (≈ 9.83 µM); in [2] it was 64 µg/mL (≈ 157 µM). The figures for the “Selectivity Index” value in data set [10] and in data set [13] were 0.1 and 1, respectively.

Consider `CC(=O)O[C@@]12CO[C@@H]1C[C@H](O)[C@@]1(C)C(=O)[C@H](O)C3=C(C)[C@@H](OC(=O)[C@H](O)[C@@H](NC(=O)OC(C)(C)C)c4ccccc4)C[C@@](O)([C@@H](OC(=O)c4ccccc4)[C@H]21)C3(C)C` [DOCETAXEL], for which the IC50 in data set [6] came to 0.0005 µM; in [8] it was 0.0002 µM.

With `Cc1onc(-c2ccccc2)c1C(=O)N[C@@H]1C(=O)N2[C@@H]1SC(C)(C)[C@@H]2C(=O)O` [OXACILLIN], in [9], the lowest concentration to inhibit growth (MIC) was 0.5 µg/mL (≈ 1.25 µM).

Take `C/C(=C\Cc1c(O)c(Cl)c(C)c(C(=O)O)c1O)CC/C=C(\C)CCCC(C)(C)O`: the IC50 in data set [6] came to 62.1 µM; in [8] it was 47.3 µM; in data set [11], 42.4 µM. The selectivity ratio in data set [7] amounted to 1.6; in [12], 0.8; in data set [14], 3.3; in data set [15], 1.6. Further, the minimal inhibitory concentration (MIC) in data set [1] came out at 32 µg/mL (≈ 75.3 µM); in data set [3] it was 16 µg/mL (≈ 37.7 µM); in [5] (ATCC 25922, 24 h), 8 µg/mL (≈ 18.8 µM); in data set [4], 16 µg/mL (≈ 37.7 µM); in [9], 32 µg/mL (≈ 75.3 µM); in data set [2] it was 128 µg/mL (≈ 301 µM). Besides, the “Selectivity Index” value came out at 0.2 in data set [10] and 0.8 in data set [13].

For the compound `CC(C)=CCC/C(C)=C/CCC(C)(O)C1Cc2c(O)c(C=O)c(C)c(Cl)c2O1` (configuration not stated), the IC50 in data set [6] amounted to 15.1 µM; in data set [8], 16.5 µM; in [11], 16.4 µM. For the same compound, the MIC in data set [1] was 128 µg/mL (≈ 315 µM); in data set [3], 128 µg/mL (≈ 315 µM); in [5] (ATCC 25922, 24 h), 64 µg/mL (≈ 157 µM); in data set [4] it was 128 µg/mL (≈ 315 µM); in data set [9], 128 µg/mL (≈ 315 µM); in [2] it was above 128 µg/mL.

Turning to `CC(C)=CCCC(C)(O)CCC/C(C)=C/Cc1c(O)c(Cl)c(C)c(C(=O)O)c1O` (configuration not stated), the values for the IC50 in data set [6], in [8] and in data set [11] were 13.7 µM, 28.4 µM and 4.9 µM, respectively. For the same compound, the selectivity ratio in data set [7] was determined as 0.2; in data set [12], 0.2; in data set [14], 0.7; in [15], 0.2. Further, the MIC in data set [1] is 4 µg/mL (≈ 9.41 µM); in data set [3], 32 µg/mL (≈ 75.3 µM); in [5] (ATCC 25922, 24 h), 8 µg/mL (≈ 18.8 µM); in data set [4], 32 µg/mL (≈ 75.3 µM); in data set [9] it was 32 µg/mL (≈ 75.3 µM); in data set [2], 32 µg/mL (≈ 75.3 µM). For the same compound, the “Selectivity Index” value came to 0.2 in data set [10] and 1.5 in data set [13].
